Most compounds without a hit are left out; they make up all but 2% or so of the library.
CHRM5 PAM = CHRM5 positive allosteric modulation; CHO-K1 hM5, Fluo-8 calcium, ACh EC20 PAM; 0% = ACh EC20, 100% = ACh EC100; activation, % at 3 µM; 360,000 compounds, 0.3% hits;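 active = activation above the run cutoff, the mean activation of all test compounds plus 3 SD, cut at about 18% in these data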
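Assay system – human M5 receptor in CHO-K1 cells · Read-out – % activation, ACh-normalized · Technique – Fluo-8 calcium fluorescence · Dosing – single-point, 3 µM nominal · Incubation – Fluo-8 loading 80 min at 37 °C plus 30 min room temperature · Repeats – singlicate, one well per test compound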
CHRM1 antagonist = blocks human M1 muscarinic receptor; P11229; CHO-K1 hM1, Fluo-8 calcium fluorescence, ACh EC80 antagonist; inhibition, % at 3 µM; 360,000 compounds, 1.3% hits;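 active = percent inhibition above its own plate's cutoff, namely the mean of that plate's compound wells plus 3 SD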;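 note: peak over basal fluorescence ratio during 140 s after agonist addition; 0% = ACh EC80 plus DMSO and 100% = DMSO alone without agonist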
Target sequence (P11229 whole entry, looked up): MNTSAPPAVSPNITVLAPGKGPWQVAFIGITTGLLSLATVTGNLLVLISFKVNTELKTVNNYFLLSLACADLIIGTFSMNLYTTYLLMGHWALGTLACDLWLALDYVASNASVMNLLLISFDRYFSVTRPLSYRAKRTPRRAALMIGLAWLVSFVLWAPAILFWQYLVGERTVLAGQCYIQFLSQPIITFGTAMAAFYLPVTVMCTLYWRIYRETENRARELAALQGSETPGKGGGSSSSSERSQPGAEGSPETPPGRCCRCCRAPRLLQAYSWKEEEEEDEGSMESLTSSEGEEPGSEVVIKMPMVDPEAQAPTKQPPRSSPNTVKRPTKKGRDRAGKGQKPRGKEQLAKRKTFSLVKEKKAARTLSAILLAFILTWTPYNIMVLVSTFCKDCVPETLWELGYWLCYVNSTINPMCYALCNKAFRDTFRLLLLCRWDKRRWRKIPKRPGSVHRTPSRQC
M1 ag = agonists of human M1 muscarinic receptor; P11229; CHO-K1 hM1, Fluo-8 calcium fluorescence, agonist mode; 0% DMSO, 100% acetylcholine EC100; activation, % at 3 µM; 360,000 compounds, 0.33% hits; AID 588814;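 active = activation above the run's mean compound activation plus 3 SD, cut at about 16% in these data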;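 note: peak over basal fluorescence ratio within a 140 s kinetic read after compound addition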
CHRM1 PAM = positive allosteric modulators of human M1 muscarinic receptor; activation, % at 3 µM; CHO-K1 hM1, Fluo-8 calcium fluorescence, ACh EC20; 0% = ACh EC20, 100% = maximal ACh; AID 588819; 360,000 compounds, 0.088% hits; in the data active = activation above about 19%, passing the limit was not always enough
CHRM5 antagonist = CHRM5 antagonism in calcium assay; 360,000 compounds, 0.59% hits; P08912; AID 624040; CHO-hM5 cells, Fluo-8 calcium fluorescence, ACh EC80; inhibition, % at 3 µM;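 active = inhibition above a per-plate cutoff, the mean of that plate's test compounds plus 3 SD, cut at about 27% in these data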;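 note: 0% = acetylcholine EC80 with DMSO and 100% = DMSO without agonist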
CHRM5 agonist = agonists of human muscarinic M5 receptor (CHRM5); AID 624037; activation, % at 3 µM; P08912; 360,000 compounds, 0.19% hits; CHO-K1 hM5 cells, Fluo-8 calcium fluorescence; 0% DMSO wells, 100% maximal acetylcholine response;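 active = activation above the run's mean over test compounds plus 3 SD, cut at about 23% in these data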;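 note: signal is peak over basal fluorescence ratio across the kinetic read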
Starred values were filed as active, the others as inactive; · = no result given.

SMILES	CHRM5 PAM	CHRM1 antagonist	M1 ag	CHRM1 PAM	CHRM5 antagonist	CHRM5 agonist
CCN(C(=O)COC(=O)c1ccc(S(=O)(=O)N2CCCc3ccccc32)cc1)C1CCS(=O)(=O)C1 (centres undefined)	-3	72*	-14	-32	-17	-11
CCCc1nnc(NC(=O)Cn2c(=O)oc3cc(Br)ccc32)s1	5	0	37*	-1	-3	39*
CCCNC(=O)C1(C)CCCN(Cc2ccccc2N(C)C)C1 (centres undefined)	1	-12	-7	5	-1	0
CN(C)CCN(Cc1ccccc1)c1ccnc(N(C)C)c1C#N	-5	1	-5	0	-14	-7
CC(C)(C)c1ccc(OCCCNC2CCCC2)cc1	-12	22*	-10	-30	-2	-5
COc1cc(-c2noc(C)c2-c2ccc(N(C)C)nc2)cc(OC)c1OC	-12	20	34*	-12	12	36*
CC(=O)c1ccc(NC(=S)Nc2ccc(Br)c(Cl)c2)cc1	-3	13	0	-1	13	3
CN1CCN(C2Cc3cc(F)ccc3Sc3ccc(Cl)cc32)CC1 (centres undefined)	-35	100*	-1	-26	80*	-15
C[C@@H]1CN([C@@H](C)CO)C(=O)CCCn2nncc2CO[C@H]1CN(C)Cc1ccc2c(c1)OCCO2	6	-10	-8	0	4	0
N#Cc1ccc(NC(=O)Nc2ccc(Cl)cc2)cc1	-26	32*	9	-13	17	7
CC1(Oc2ccc(CC#N)cc2)CCN(Cc2ccc(-n3ccnc3)cc2)C1 (centres undefined)	5	7	-9	-12	-10	-3
Cc1ccc(S(=O)(=O)NC(=O)N2CCCC2)cc1	4	-5	-1	2	1	6
COCCC1CCCCN1C(=O)c1cc(COc2ccc(-n3cncn3)cc2)on1 (centres undefined)	-19	31*	6	-4	19	5
COc1ccc(C(O)c2nc(-c3cccc4cccnc34)cs2)cc1 (centres undefined)	0	-7	-1	5	-2	1
COc1ccccc1NC(=O)N1CCc2[nH]c3ccc(F)cc3c2C1	-4	-17	26*	-10	1	9
C[C@@H]1CN([C@H](C)CO)C(=O)c2cc(Br)cnc2O[C@@H]1CN(C)C(=O)Cc1ccccc1	-3	-14	0	3	1	0
C#CCOCCOCCOCCNc1nc(N2CCN(C(=O)CCCCCCCCCCNC(=O)[C@@H](CCC(=O)O)n3cc(CCCCCN)nn3)CC2)nc(N2CCN(C(=O)CCCCCCCCCCNC(=O)[C@H]([C@@H](C)CC)n3cc(CCCCCN)nn3)CC2)n1	0	12	18*	-13	-4	0
Cc1cccc(-n2ncc3c2CCCC3NC(=O)c2ccncc2)c1C (centres undefined)	-12	15	-1	-10	13	7
CN=C1NC(C)(C)C2CCC(C)(CC2)S1	-25	39*	-9	-29	4	-11
CCOC(=O)[C@H]1[C@H]2COc3ccc(Br)cc3[C@H]2N2C(=O)CN(Cc3ccc(C)cc3)C(=O)[C@@]12C	0	-14	4	18	-3	1
C[C@@H]1Cc2[nH][nH]c(=O)c2[C@H](C)O1	-6	·	·	·	-7	3
Cc1ccccc1NC(=O)c1ccc(CN2CCC(Cc3ccccc3)CC2)cc1	-25	55*	-4	-21	22	-5
CN(Cc1nc2ccccc2c(=O)[nH]1)C(=O)c1cccc(S(=O)(=O)N2CCc3ccccc32)c1	-8	-1	-4	-2	-1	-4
O=C(O)c1cnc2ccc(Cl)cc2n1	3	9	-1	-5	0	2
O=C(Nc1nc(-c2cc3ccccc3o2)cs1)c1ccc(S(=O)(=O)N2CCCC2)cc1	4	10	2	-8	-4	4
SMILES	CHRM5 PAM	CHRM1 antagonist	M1 ag	CHRM1 PAM	CHRM5 antagonist	CHRM5 agonist
CCOC(=O)C1(CCc2ccccc2)CCN(C(=O)c2occc2C)CC1	0	-4	-13	9	-4	-6
COC(=O)C1CC2=C(CCC2=O)N(c2ccccc2)C1=O (centres undefined)	-3	-8	-3	3	8	1
CCCCNC(=S)N(C)/N=C/c1ccc(OCC(=O)Nc2c(C)cc(C)cc2C)c(OC)c1	5	-7	-1	3	-5	4
Cc1ccc(N(Cc2cc3cccc(C)c3[nH]c2=O)S(=O)(=O)c2ccccc2)c(C)c1	-12	12	-2	-3	28*	-6
Clc1ccc(C(c2ccccc2)N2CCN(c3ccccn3)CC2)cc1 (centres undefined)	-5	9	-4	-6	5	-4
Cc1cc2c(cc1C)N(C(=O)CSC1=NCCS1)C(C)(C)c1ssc(=S)c1-2	-16	54*	-12	-29	-1	-6
CCN(CCn1cccn1)C(=O)CCc1nnc(CCCc2ccccc2)o1	-9	-1	-7	5	8	-2
N#C/C(=N\Nc1ccc(S(=O)(=O)N2CCCCCC2)cc1)C(N)=S	-17	1	-1	-9	30*	4
CCOc1ccc(C(=O)NCC(C)CN(C)C)cc1OCC (centres undefined)	22*	3	-2	4	18	-2
CC(=O)Nc1cccc(C(=O)/C=C/c2ccc(N(C)C)cc2)c1	-21	55*	113*	-28	34*	74*
COCCNC(=O)c1ccc(N2CC3CC(C2)c2cccc(=O)n2C3)c(NC(=O)c2ccc(Br)o2)c1 (centres undefined)	2	-15	1	16	5	-2
CC(C)C(=O)NC(c1ccccc1)c1cc([N+](=O)[O-])c2cccnc2c1O (centres undefined)	3	-11	-8	9	-3	-3
Cc1ccccc1N(C(=O)c1snc(C(N)=O)c1N)C(C(=O)NCc1ccccc1)c1ccc(O)cc1 (centres undefined)	-10	10	2	-1	20	0
CCC(=O)N1CCc2cc(Br)cc(S(=O)(=O)CCC(=O)NCC3CCCO3)c21 (centres undefined)	19*	1	-2	2	-12	10
Cc1cccc(OCc2nnc3n2CCCCC3)c1	36*	3	0	5	31*	3
C[C@@]12C(=O)Nc3ccc(Cl)cc3C(=O)N1[C@H]1c3ccccc3OC[C@@H]1[C@@H]2c1ccccc1	-28	33*	-3	-15	20	-3
CCN(CC)C1CCN(C(=O)c2cc(COc3ccc(F)cc3Cl)on2)C1 (centres undefined)	5	70*	2	-19	-5	-13
O=c1[nH][nH]c2c1[C@H](c1ccc(F)cc1)O[C@H](CCc1ccccc1)C2	-3	·	·	·	5	4
COC(C[C@@H](O)[C@H](C)[C@@H](O)COCc1ccccc1)OC	-14	51*	-9	-32	5	-3
COc1ccc(CC(=O)Nc2cccc(-c3nnc(-c4ccccc4)o3)c2)cc1OC	-7	29*	2	-16	-2	6
Cc1cccc(OCC(=O)Nc2nc3ccc([N+](=O)[O-])cc3s2)c1C	2	4	-2	0	-11	1
